Test results reported in paper PMC6744591 (Heliyon, 2019).

Tests used:
[1] = system: alloxan induced diabetes rats; experiment: Blood glucose lowering in alloxan-induced diabetic rats; format: in vivo, Wister rats
In short: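 Alloxan at 150 mg/kg i.p. in normal saline given to Wistar rats (~190 g); rats above 120 mg/dl glucose after 5–7 days counted as diabetic. Rats fasted 12 h, water allowed, fasted throughout; 9 per group. […] Basal glucose taken first; tail-vein glucometer readings at set intervals, triplicate averages.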

[2] = Pharmacokinetics: plasma concentration of insulin in diabetic rats; format: in vivo; conditions: for Tmax: plasma insulin, HPLC-UV

Which “decrease in blood glucose levels” value ([1]; fasted, oral, 40.0 I.U/kg, glucometer, % of initial level) does the source give for insulin [Ins-solu] here?
Its value is 1–2%.

And the “maximum decrease in blood glucose levels” value ([1]; fasted, subcutaneous, 4.0 I.U/kg, at 4 h)?
Its value is > 60%.

And the “time for which decrease in blood glucose level was sustained” value ([1]; subcutaneous, 4.0 I.U/kg)?
The value was “over 4 h”.

And the Tmax ([2]; oral, 40 IU/kg)?
The Tmax was 3.0 h.

And the AUC ([2]; subcutaneous, 4.0 IU/kg, over 12 h, linear trapezoidal rule, mean ± SD, n = 5)?
The AUC was 342.56 ± 30.9 µg/mL/h.

What about the Tmax ([2]; subcutaneous, 4.0 IU/kg) of the same substance?
Its Tmax is 1.0 h.
